Experimental data published in ChEMBL document CHEMBL4665630, “Synthesis and biological evaluation of anthraquinone derivatives as allosteric phosphoglycerate mutase 1 inhibitors for cancer treatment” (Eur J Med Chem, 2019).
pIC50: −log10 of the molar value.

These molecules were tested against Phosphoglycerate mutase 1 (Homo sapiens, UniProt P18669) (assay: Inhibition of human recombinant PGAM1 by measuring decrease in OD by enzyme based assay). Details: not given.
How it was run: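 C-terminal His6-tagged PGAM1, Ni-NTA purified, 4.6 nM, preincubated with inhibitor in DMSO; coupled enolase/pyruvate kinase M2/LDH system in 100 mM Tris-HCl, 100 mM KCl, 5 mM MgCl2, 1 mM ADP, 0.2 mM NADH, 4 mM 3PG; NADH loss read at 340 nm. Counter-screen without PGAM1 using 4 mM 2PG. Mean ± s.d., n=3.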

Phosphoglycerate mutase 1, sequence (P18669 whole entry): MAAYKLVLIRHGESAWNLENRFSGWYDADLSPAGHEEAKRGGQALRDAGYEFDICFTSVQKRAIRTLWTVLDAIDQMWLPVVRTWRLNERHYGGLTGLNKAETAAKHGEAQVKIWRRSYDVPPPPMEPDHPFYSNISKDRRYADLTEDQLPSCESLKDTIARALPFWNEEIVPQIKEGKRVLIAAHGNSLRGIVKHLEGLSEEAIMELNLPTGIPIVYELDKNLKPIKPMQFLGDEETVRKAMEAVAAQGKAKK

Row | SMILES | pIC50
1 | O=C1c2ccccc2C(=O)c2c1cc(NS(=O)(=O)c1ccc(F)c(C(F)(F)F)c1)c(O)c2O | 6.20
2 | O=C1c2ccccc2C(=O)c2c1cc(NS(=O)(=O)c1ccc(-c3ccc(F)cc3)cc1)c(O)c2O | 6.59

What follows are molecules tested on NCI-H1299 (assay: Antiproliferative activity against human H1299 cells assessed as reduction in cell viability measured after 72 hrs by MTT assay). Details: NCI-H1299, 72 h.
Format: functional, cell-based
How it was run: (§1)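 Cells grown in RPMI-1640 (H1299, PC9) or F-12K (A549) with 10% FBS and penicillin/streptomycin; 2000 H1299 or A549 or 1000 PC9 cells per well, attached 24 h, exposed to inhibitor 72 h; MTT 0.5 mg/mL for 4 h, absorbance at 570 nm; mean ± s.d., n=3.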

Row | SMILES | pIC50
3 | O=C1c2ccccc2C(=O)c2c1cc(NS(=O)(=O)c1ccc(F)c(C(F)(F)F)c1)c(O)c2O | 4.65
4 | O=C1c2ccccc2C(=O)c2c1cc(NS(=O)(=O)c1ccc(-c3ccc(F)cc3)cc1)c(O)c2O | 5.21

Each molecule was assayed on A549 (assay: Antiproliferative activity against human A549 cells assessed as reduction in cell viability measured after 72 hrs by MTT assay). Details: A549, 72 h.
Format: functional, cell-based
How it was run: as §1

Row | SMILES | pIC50
5 | O=C1c2ccccc2C(=O)c2c1cc(NS(=O)(=O)c1ccc(-c3ccc(F)cc3)cc1)c(O)c2O | 4.92

The molecules below were run on PC-9 (assay: Antiproliferative activity against human PC-9 cells assessed as reduction in cell viability measured after 72 hrs by MTT assay). Details: PC-9, 72 h.
Format: functional, cell-based
How it was run: as §1

Row | SMILES | pIC50
6 | O=C1c2ccccc2C(=O)c2c1cc(NS(=O)(=O)c1ccc(-c3ccc(F)cc3)cc1)c(O)c2O | 5.27
